Laboratory results reported in ChEMBL document CHEMBL1123445, “Synthesis and antifolate properties of 5,10-methylenetetrahydro-8,10-dideazaminopterin” (J Med Chem, 1986).
Converted amounts (≈) assume the structure as drawn.

How the values were obtained:
[1] = molecular target: Dihydrofolate reductase (Lactobacillus casei, UniProt P00381); test: Compound was evaluated for the inhibition of dihydrofolate reductase (DHFR)derived from Lactobacillus casei; parameters: species or system Lacticaseibacillus casei
Dihydrofolate reductase, sequence (P00381 whole entry): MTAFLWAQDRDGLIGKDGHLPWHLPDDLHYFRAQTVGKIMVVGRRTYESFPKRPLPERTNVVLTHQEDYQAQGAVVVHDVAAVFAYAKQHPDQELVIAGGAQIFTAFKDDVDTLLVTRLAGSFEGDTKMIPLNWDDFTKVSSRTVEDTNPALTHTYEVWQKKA

[2] = system: L1210; test: Compound was evaluated for inhibitory activity against DHFR in L1210 cells; format: functional, cell-based, Mus musculus
[3] = system: L1210; test: Compound was evaluated for growth inhibition in L1210 murine leukemia cells; format: functional, cell-based; details: Mus musculus
[4] = system: Lacticaseibacillus casei; test: Compound was evaluated for growth inhibition in Lactobacillus casei ATCC 7469; format: functional, organism-based
In short: (§1)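 Lactobacillus casei growth was measured in medium with folate at 1 ng/mL.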

[5] = system: Lacticaseibacillus casei; test: Compound was evaluated for growth inhibition in Lactobacillus casei MTX-resistant; format: functional, organism-based; in short: as §1
[6] = molecular target: T1, Thymidylate synthase (Lactobacillus casei, UniProt P00469); test: Compound was evaluated for the inhibition of thymidylate synthase (TS) derived from Lactobacillus casei; parameters: species or system Lacticaseibacillus casei
T1 sequence (P00469 whole entry): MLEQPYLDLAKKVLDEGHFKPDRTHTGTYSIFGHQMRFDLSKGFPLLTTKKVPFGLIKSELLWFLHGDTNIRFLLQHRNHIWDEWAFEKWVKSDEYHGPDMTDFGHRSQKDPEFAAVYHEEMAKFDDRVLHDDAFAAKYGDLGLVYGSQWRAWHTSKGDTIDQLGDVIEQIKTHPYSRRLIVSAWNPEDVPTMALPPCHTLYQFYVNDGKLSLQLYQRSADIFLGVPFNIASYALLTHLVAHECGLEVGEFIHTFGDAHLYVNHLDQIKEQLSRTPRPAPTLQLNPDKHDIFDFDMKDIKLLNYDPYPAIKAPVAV

[7] = system: Enterococcus faecium; test: Compound was evaluated for growth inhibition in Streptococcus faecium ATCC 8043; format: functional, organism-based
In short: (§2)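 Bacterial growth inhibition was run in medium with folate at 1 ng/mL.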

[8] = system: Enterococcus faecium; test: Compound was evaluated for growth inhibition in Streptococcus faecium MTX-resistant; format: functional, organism-based; in short: as §2
[9] = Lacticaseibacillus casei, read-out: IC50

Structure (SMILES)	IC50 [1] [nM]	Ki [2] [nM]	IC50 [3] [nM]	IC50 [4] [ng/mL]	IC50 [5, 9] [ng/mL]	IC50 [6] [nM]	IC50 [7] [ng/mL]	IC50 [8] [ng/mL]	IC50 [5] [ng/mL]
Nc1nc(N)c2c(n1)CCC1CC(c3ccc(C(=O)NC(CCC(=O)O)C(=O)O)cc3)CN21 (configuration not stated)	1500	> 10	250	1 (≈ 0.0022 µM)	> 10000	> 500000	2 (≈ 0.0044 µM)	530 (≈ 1.17 µM)	–
Nc1nc(N)c2c(n1)CCC1CC(c3ccc(C(=O)NC(CCC(=O)O)C(=O)O)cc3)C(=O)N21 (configuration not stated)	1600	> 10	> 10000	0.54 (≈ 0.00115 µM)	> 10000	> 200000	6.2 (≈ 0.0132 µM)	> 10000	–
CN(Cc1cnc2nc(N)nc(N)c2n1)c1ccc(C(=O)N[C@@H](CCC(=O)O)C(=O)O)cc1 [METHOTREXATE]	–	0.0032	2.5	0.009 (≈ 1.98e-05 µM)	–	–	0.2 (≈ 0.00044 µM)	3300 (≈ 7.26 µM)	> 500000
